The list is not random: actives were taken first. Their share in the collection is about 2.1%.
Runt-SMMHC FRET = blocks binding of human RUNX1 Runt domain to CBFb-SMMHC; Cerulean-Runt/Venus-CBFb-SMMHC FRET ratio 530/480, 1 h; inhibition, % at 20 µM; 0.74% of 220,000 active; AID 1434;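 active = mean inhibition across duplicate retests at 20 µM reaching about 50%, limit read from the data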;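 note: 0% = DMSO wells and 100% = wells with excess untagged CBFb-SMMHC; inhibitors lower the FRET ratio by blocking Runt binding to CBFb-SMMHC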
Tb hexokinase = blocks Trypanosoma brucei hexokinase 1 activity; AID 1430; recombinant TbHK1, G6PDH-coupled NADH A340; 0.11% of 220,000 active; inhibition, % at 10 µM;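 active = inhibition of 50% or more in the single-dose primary screen; inactive = inhibition below 50%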
p97 inhibitor = blocks human p97 ATPase activity. P55072. recombinant p97 ATPase, Kinase-Glo ATP luminescence, 3 h. inhibition, % at 8 µM. 0.42% of 220,000 active. AID 1481; in the data active = inhibition above about 15%;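 note: 0% = DMSO vehicle and 100% = wells lacking enzyme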
Hck Nef HTS = blocks Nef-activated human Hck kinase; inhibition, % at 20 µM; P08631; AID 463187; Recombinant Hck-YEEI plus Nef, Z-Lyte FRET kinase assay; 0.68% of 220,000 active;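 active = Hck-Nef kinase inhibition above about 50%, limit read from the data; inactive = inhibition below that limit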;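 note: 0% = DMSO with Hck plus Nef and 100% = Hck alone without Nef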
Target sequence (P08631 whole entry, looked up): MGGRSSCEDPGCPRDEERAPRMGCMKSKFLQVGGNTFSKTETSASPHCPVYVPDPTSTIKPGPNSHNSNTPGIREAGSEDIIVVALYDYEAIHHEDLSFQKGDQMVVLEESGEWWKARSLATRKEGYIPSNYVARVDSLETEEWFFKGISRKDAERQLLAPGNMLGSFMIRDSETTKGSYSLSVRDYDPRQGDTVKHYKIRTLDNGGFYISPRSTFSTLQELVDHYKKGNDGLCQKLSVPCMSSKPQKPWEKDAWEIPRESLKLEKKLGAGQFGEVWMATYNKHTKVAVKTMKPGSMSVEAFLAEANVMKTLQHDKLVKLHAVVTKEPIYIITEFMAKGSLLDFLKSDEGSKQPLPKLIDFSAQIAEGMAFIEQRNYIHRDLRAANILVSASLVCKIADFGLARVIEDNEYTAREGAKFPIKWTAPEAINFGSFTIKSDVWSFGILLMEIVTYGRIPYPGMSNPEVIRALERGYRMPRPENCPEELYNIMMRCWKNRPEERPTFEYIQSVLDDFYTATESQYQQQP
Runt-CBFb FRET = Runt domain-CBFb interaction inhibition; AID 1496; Q01196+Q13951; 0.46% of 220,000 active; Cerulean-Runt/Venus-CBFb FRET ratio 530/480, 1 h; inhibition, % at 20 µM;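 active = inhibition over about 50% at 20 µM in the single-dose screen, limit read from the data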;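 note: 0% = DMSO wells and 100% = excess unlabeled CBFb competitor control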
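test system = Cerulean-Runt domain fusion protein, energy donor | probe or stimulus = Venus-CBFb binding partner, 100 nM | incubation = two 1 h room-temperature incubations shielded from light | detection = fluorescence energy transfer, 422 nm excitation, 530/480 nm emission | measure = loss of energy transfer signal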
RanGTP-Imp inh = inhibitors of RanGTP-importin-beta interaction, primary screen, biochemical, FRET, CFP-Ran, YFP-importin-beta, homogeneous; cell-free CFP-Ran/YFP-importin-beta FRET ratio; inhibition, % (test concentration not listed); 1.1% of 300,000 active;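 active = more than half of the replicate wells show a fall in the fluorescence ratio signal beyond about 16%, limit read from the data, passing the limit was not always enough; inconclusive = exactly half of the replicate wells pass the set limit; inactive = fewer than half of replicates pass the limit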;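 note: 0% = DMSO wells and 100% = Ran loaded with GDP instead of GTP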
* marks the source's active call; other numbers are inactive results; ? = inconclusive; . = no result given.

SMILES	Runt-SMMHC FRET	Tb hexokinase	p97 inhibitor	Hck Nef HTS	Runt-CBFb FRET	RanGTP-Imp inh
Cc1[nH]c2ccccc2c1/C=C/C(=O)c1ccccc1	-36	-10	1	2	-31	41*
COC(=O)C1=C(C(=O)OC)C2C(C)=CC(C)=CN2C(C(=O)OC)=C1C(=O)OC (stereo unspecified)	9	-3	1	3	2	72*
CCC(=O)Oc1ccc(C(=O)Nc2ccc3c(c2)OCO3)cc1	3	-7	-8	0	-1	-1
COc1ccc(N2CCN(C(=O)c3ccccc3NS(=O)(=O)c3ccc(C)cc3)CC2)cc1	.	.	.	.	.	2
Cc1cc(SCNC(=O)c2ccccc2)nc(C(C)C)n1	16	-8	-2	25	43	?
CCCN1CCC2(CC1)C(C#N)=C(N)Oc1c2sc2nc(C)cc(C)c12	12	2	0	3	6	26*
OCc1ncc(-c2ccccc2)s1	-2	-6	3	15	2	5
CCCCCCOc1ccc(/C=c2\s/c(=C(/C#N)C(=O)NCc3ccco3)n(-c3ccccc3)c2=O)cc1	8	5	2	3	-250	27*
O=C(O)CCC(=O)NNc1nc2ccccc2nc1-c1ccccc1	-2	-9	9	13	0	0
O=C(Nc1ccc(Cl)cn1)c1cc2c(s1)-c1ccccc1OC2	38	-28	4	47	32	58*
N#CC1(C#N)C(c2ccccc2)OC23CCCCCC2C1(C#N)C(=N)O3 (stereo unspecified)	80*	-4	2	-2	40	?
CS(=O)(=O)N(CC(=O)N1CCc2ccccc2C1)c1ccc(Cl)cc1F	.	.	.	.	.	0
Cc1cccc(NC(=S)N/N=C/c2ccc(Cl)c([N+](=O)[O-])c2)c1	-25	-8	-5	0	0	44*
COc1cccc(-c2nc(-c3ccc4c(c3)-c3ccccc3S4(=O)=O)c(-c3ccccc3)[nH]2)c1OC	.	-17	1	-10	-11	15*
NC(=O)CNC(=O)C1CCN(S(=O)(=O)c2ccc(-n3cnnn3)cc2)CC1	.	.	.	.	.	5
CC1(C)Cc2c(sc3nc(C4CC4)n(N)c(=O)c23)CO1	1	1	3	22	98*	2
CCNC(=S)NNC(=O)c1cccc(Br)c1	1	-6	3	-1	0	3
CCOc1cccc(NC(=O)/C(C#N)=C\c2cn(CC(=O)O)c3ccccc23)c1	.	.	.	.	.	28*
CC(NC(=O)OC(C)(C)C)C(=O)Oc1cc2oc(=O)cc(-c3ccccc3)c2cc1Cl (stereo unspecified)	79*	-8	2	4	19	1
Cc1ccc(-c2cc(C(=O)NCC3CCCO3)c3ccccc3n2)cc1C (stereo unspecified)	2	-11	2	18	-6	-2
O=c1oc2c(O)cccc2cc1-c1nc2ccccc2[nH]1	.	.	.	.	.	133*
Cc1cc(=O)n2c3ccccc3n(CC(O)CN3CCCCC3)c2c1C#N (stereo unspecified)	-1	-27	2	1	-1	4
CC(=O)Nc1cc(C(=O)NCc2ccco2)ccc1Sc1ccc(Cl)cc1	-4	31	7	3	-3	6
COc1ccc(C2C(C#N)=C(N)SC(N)=C2C#N)cc1OC	12	-12	5	6	13	48*
COC(=O)C1=C(C)Nc2ccc(C)cc2S1	-1	4	0	7	2	4
SMILES	Runt-SMMHC FRET	Tb hexokinase	p97 inhibitor	Hck Nef HTS	Runt-CBFb FRET	RanGTP-Imp inh
CN1CCN(c2ccc(NC(=O)c3ccc4ccccc4c3)cc2)CC1	.	.	.	.	.	5
CCCn1nc(NC(=O)c2cccs2)c2cc3ccc(C)cc3nc21	51*	-18	3	-7	25	54*
N#C/C(=C/c1ccc(-c2cc(C(=O)O)cc(C(=O)O)c2)o1)c1nc2ccccc2s1	69*	-4	1	28	85*	-69
CC1(OC(=O)C2CCCC2)C(=O)C=C2C=C(c3ccsc3)N(C(CO)CO)C=C2C1=O (stereo unspecified)	28	-29	.	22	3	18*
CN1CCCN(C(=O)c2cc(=O)[nH]c3ccccc23)c2nc3ccccc3nc21	3	-9	3	1	3	6
CCCn1nc(NC(=O)C2CCCO2)c2cc3ccc(C)cc3nc21 (stereo unspecified)	29	-18	-1	28	18	21*
N#CC(C(=O)OC1CCCCC1)c1nc2ccccc2nc1N1CCCCC1 (stereo unspecified)	-44	11	6	0	-14	17*
CC1CCCC(C)N1C(=O)Cn1cnc2cc([N+](=O)[O-])ccc2c1=O (stereo unspecified)	2	-2	4	-16	-1	?
Cc1ccc(OCc2cc(C(=O)N3CCc4[nH]cnc4C3c3ccccn3)no2)cc1C (stereo unspecified)	.	.	.	.	.	5
COC(=O)C(c1ccccc1)N(Cc1cccc(CN(C(C(=O)OC)c2ccccc2)S(C)(=O)=O)c1)S(C)(=O)=O (stereo unspecified)	.	.	.	.	.	1
Cn1cccc1/C=C1\SC(=O)N(CC(=O)Nc2ccc(Cl)cc2)C1=O	-2	1	-2	0	-1	5
CCOC(=O)c1c(NC(=O)C(C)Sc2cccc[n+]2[O-])sc2c1CCN(Cc1ccccc1)C2 (stereo unspecified)	81*	-15	6	5	112*	.
O=C(Nc1ccccc1C(F)(F)F)c1cc(S(=O)(=O)N2CCOCC2)ccc1F	-12	3	5	11	-3	-3
COc1ccc(Nc2cc(Cl)nc(N)n2)cc1OC	6	-5	0	13	2	18*
COc1ccc(C2C3=C(CCCC3=O)Nc3ccc4ncccc4c32)cc1OC (stereo unspecified)	7	-5	1	14	2	2
CCNC(=O)/C(C#N)=C/c1c(N(Cc2ccccc2)Cc2ccccc2)nc2ccccn2c1=O	22	-19	1	3	8	4
Cc1nc2sc(C(=O)c3ccccc3)c(N)c2c(C)c1C	3	-2	0	6	54*	0
CCOC(=O)c1c(NC(=O)CC)sc2c1CCN(Cc1ccccc1)C2	.	.	.	.	.	89*
CC(=O)c1cc2cc(O)ccc2o1	70*	-22	1	73*	32	-3
COC(=O)c1c(NC(=O)Cc2ccccc2)sc2c1CCN(C(C)C)C2	.	.	.	.	.	1
Cc1ccc(-c2nn3c(C)nnc3s2)cc1NC(=O)c1ccc(-c2cccc(Cl)c2)o1	-4	-12	7	15	12	10
CC(C)(C)n1ncc2c(=O)n(CC(=O)N3CCN(c4ccccc4)CC3)cnc21	-61	6	-3	-2	0	.
CN(c1cccc(NC(=O)c2cccc([N+](=O)[O-])c2)c1)S(C)(=O)=O	-2	-8	3	20	0	5
CCOC(=O)C1CCN(S(=O)(=O)c2ccc3c(c2)CC(C)N3C(=O)C2CC2)CC1 (stereo unspecified)	.	.	.	.	.	0
C/C(N)=C(/C#N)C(=O)COC(=O)c1cc(-c2ccc(Br)cc2)nc2ccccc12	-4	-16	0	2	-3	-4
N#C/C(=C(/O)COc1ccccc1)c1nc2ccccc2s1	-4	-34	1	16	-1	-5
CCN1/C(=C2\OC(=S)N(C)C2=O)Sc2ccccc21	64*	-9	-3	7	14	-4

High-throughput results as filed in PubChem.
